# Measured values from different studies.
# Compare with care: the assays were run in different laboratories.
# Target: Ribosomal protein S6 kinase beta-1 (RPS6KB1, Homo sapiens, UniProt P23443)
SMILES,test,conditions,remaining binding [%]
C[C@H](NC(=O)c1cnc2n1[C@](C)(Cc1ccc(C#N)cc1)C(=O)N2c1cc(Cl)c(F)c(Cl)c1)C(=O)NC1(c2ccccn2)CC1,"cell-free assay, competition with immobilised ligand",1 µM,100
N[C@H]1CCN(c2nccc(-c3cnn4ncccc34)n2)C1,binding,1 µM,100
O=C(c1ccc(Nc2ncc(Cl)c(-c3ccc(Cl)s3)n2)cc1)N1CCC(N2CCCC2)CC1,"binding, competition with immobilised ligand",1 µM,21
O=C(O)c1cc(-c2ccc(C3CCNCC3)cc2)c2ccc(-c3ccc(C(F)(F)F)cc3)cc2c1,"cell-free assay, competition with immobilised ligand",1 µM,100
F[C@@H]1CCN(c2nccc(-c3cnn4ncccc34)n2)C1,binding,1 µM,100
CCN1CCN(Cc2ccc(C(=O)Nc3ccc(C)c(Oc4ccc5c(c4)CC(=O)N5)c3)cc2C(F)(F)F)CC1,"binding, competition with immobilised ligand",1 µM,100
CNC(=O)[C@@H]1CC[C@@H](n2c(-c3ccc4cnccc4c3)nc3ccc(C(=O)NCc4cccc(C(N)=O)c4)cc32)C1,"binding, competition with immobilised ligand",1 µM,87
CN(C)C(=O)Cn1cc(-c2nc([C@@](C)(c3ccc(-c4cnc(N)nc4)cc3)C3CC3)no2)cn1,"cell-free assay, competition with immobilised ligand",1 µM,83
C[C@@H](c1ccc(-n2cnc3c(N)ncnc32)cc1)N1CCc2nn(C)c(Cc3ccccc3)c2C1=O,"binding, competition with immobilised ligand",0.1 µM,67
CN(CCCC(F)(F)F)c1nccc(-c2cnn3ncccc23)n1,binding,1 µM,100
COc1ncc2cc3ccccc3nc2c1C#N,"cell-free assay, competition with immobilised ligand",5 µM,100
C[C@H]1CCN(c2nccc(-c3cnn4ncccc34)n2)C1,binding,1 µM,81
CNC(=O)c1ccc(Nc2ncc(C(F)(F)F)c(NCc3nccnc3N(C)S(C)(=O)=O)n2)cc1,"cell-free assay, competition with immobilised ligand",0.1 µM,96
CN(C)c1nccc(-c2cnn3ncccc23)n1,binding,1 µM,100
O=C(NCCCN1CCOCC1)c1ccc(Nc2ncc(Cl)c(-c3ccc(Cl)s3)n2)cc1,"binding, competition with immobilised ligand",1 µM,38
CCC(=N\O)/C(C)=C/c1ccc(F)cc1,"cell-free assay, competition with immobilised ligand",1 µM,66
O=C(NCC1CCOCC1)c1n[nH]cc1NC(=O)c1c(F)cccc1F,"binding, competition with immobilised ligand",1 µM,87
O=C(NCCCN1CCOCC1)c1ccc(Nc2nccc(-c3cc4ccccc4s3)n2)cc1,"binding, competition with immobilised ligand",1 µM,92
C[C@@H](c1cccc(C#N)c1)n1cc(Cl)cc(C(N)=O)c1=N,"cell-free assay, competition with immobilised ligand",1 µM,100
CN(C)c1ncc(F)c(-c2cnn3ncccc23)n1,binding,1 µM,78
